Experimental findings from ChEMBL document CHEMBL4513216, “Probing the Open Global Health Chemical Diversity Library for Multistage-Active Starting Points for Next-Generation Antimalarials” (ACS Infect Dis, 2020) are described below.

Structures are written as SMILES.

This data set is described as follows: Toxicity liver stage against HepG2, at 10uM. The class given is cell-based. As to conditions: human, HepG2-A16-CD81EGFP cells; read-out: INHIBITION
Set-up: test concentration 10 uM, cell line HepG2-A16-CD81EGFP. The essentials: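 Uninfected HepG2-A16-CD81EGFP cells, 3 × 10^3 per well, 1536-well, plated on prespotted compound at 10 μM final, parasite-free screening media added to match infected plates; puromycin 10 μM positive, DMSO 0.5% negative; run in parallel with 48 h PbLuc assay at 37 °C, 5% CO2; viability by CellTiter-Glo luminescence, normalized to controls.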
`COc1ccc(S(=O)(=O)N2CCOC(Cn3ccnc3)C2)cc1` (configuration not stated): the cytotoxicity at 10 µM was 7.25%.

Regarding `CC(C)[C@H](NC(=O)NC1CCS(=O)(=O)C1)C(=O)NCc1ccc(Cl)cc1` (some centres not stated), the cytotoxicity at 10 µM is 3.09%.

For the molecule `CCOC(=O)c1sc(NC(=O)c2cc(=O)c(OC)c[nH]2)nc1C`, the cytotoxicity at 10 µM is -57.1%.

In the case of `COC1CCN(c2ccc(NC(=O)Cn3cccn3)cc2)CC1`, the cytotoxicity at 10 µM was determined as 2.04%.

On to `CS(=O)(=O)N1CC2(CCN(c3nccs3)CC2)c2ccccc21`, for which the cytotoxicity at 10 µM turned out to be 0.933%.

Turning to `C1CCN(Cc2nnn3c2CN(CC2CC2)CCC3)C1`, the cytotoxicity at 10 µM is -139%.

On to `O=C([C@H]1COC[C@H]2CN(c3ccncn3)C[C@H]21)N1CCCC1`, for which the cytotoxicity at 10 µM was -140%.

For the molecule `O=C(Cc1ccsc1)N1CCC[C@@H]1Cn1c(=O)oc2ccccc21`, the cytotoxicity at 10 µM worked out at 4.53%.

`O=C(c1ccc(=O)[nH]n1)N1CCNCC1c1ccccc1` (configuration not stated): the cytotoxicity at 10 µM is -2.44%.

For the molecule `CCn1nnnc1-c1cccc(NC(N)=O)c1`, the cytotoxicity at 10 µM came to 8.92%.

On to `CC(C)c1ncc2c(n1)CN(CC1CCCCO1)CC2` (configuration not stated), for which the cytotoxicity at 10 µM came out at 8.86%.

Turning to `Cc1ccc(OCCN(C)C2CCOC2=O)cc1` (configuration not stated), the cytotoxicity at 10 µM is -146%.

For `COc1ccccc1CCNS(=O)(=O)N1CCOCC1`, the cytotoxicity at 10 µM came out at 2.52%.

As for `CNC(=O)c1sc(C(NC(=O)c2ccccc2)C2CC2)nc1C` (configuration not stated), the cytotoxicity at 10 µM was 2.31%.

For the molecule `CCOC(=O)N(C)C1CCN(Cc2cnc3ccccn23)CC1`, the cytotoxicity at 10 µM stood at 18.1%.

In the case of `CCn1cnnc1CNC(=O)NCC(C)(CC)N1CCOCC1` (configuration not stated), the cytotoxicity at 10 µM is -10.3%.

Turning to `Cc1c(COC(C)C)cccc1NC(=O)N1CC[C@H](O)C1`, the cytotoxicity at 10 µM was -11%.

`COCCOCCNC(=O)N1CCN(c2ccccc2C#N)CC1`: the cytotoxicity at 10 µM was 6.39%.

`O=C(OC1CCC1)c1ncccc1OCC(F)(F)F`: the cytotoxicity at 10 µM was -12.6%.

On to `Cc1csc(CCNC(=O)C2CCOC2)n1` (configuration not stated), for which the cytotoxicity at 10 µM was -6.17%.

On to `CC(O)CN1CCN(C(=O)c2cccn2Cc2cccnc2)CC1` (configuration not stated), for which the cytotoxicity at 10 µM was -9.15%.

With `CC(=O)N(Cc1ncc(C)o1)C1CCN(CCOc2ccccc2)C1` (configuration not stated), the cytotoxicity at 10 µM was 7.02%.

Take `CCn1cc(NC(=O)C2CCN(Cc3nc(C)c(C)o3)CC2)cn1`: the cytotoxicity at 10 µM stood at 5.3%.

Consider `COc1cccc(S(=O)(=O)CCN2CCN(CCO)CC2)c1`, for which the cytotoxicity at 10 µM turned out to be 0.878%.

For the molecule `Cc1nc(CCNC(=O)NC2CCCN(c3ncccn3)C2)cs1` (configuration not stated), the cytotoxicity at 10 µM was -129%.

For `Cc1nn(CC(=O)N2CCN(Cc3cccnc3)CC2)c(C)c1Cl`, the cytotoxicity at 10 µM is 0.612%.

With `Cc1nc(CC(=O)N2CCN(c3ccc(N(C)C)cc3)CC2)cs1`, the cytotoxicity at 10 µM is 0.236%.

Consider `CC(Oc1ccccc1C(F)(F)F)C(=O)NCCNC(=O)C1CC1` (configuration not stated), for which the cytotoxicity at 10 µM was 6.91%.

As for `CCn1ccnc1CN1CCN(CCCS(C)(=O)=O)CC1C` (configuration not stated), the cytotoxicity at 10 µM is -194%.

As to `CCN(C(=O)NCCc1cccc(F)c1F)C(C)CS(C)(=O)=O` (configuration not stated), the cytotoxicity at 10 µM was 11.9%.

Regarding `O=C(Nc1cccn(Cc2ccc(F)cc2)c1=O)c1csnn1`, the cytotoxicity at 10 µM is 1.51%.

`COc1cc(C(=O)N(C)C)ccc1NC(=O)c1ccsc1`: the cytotoxicity at 10 µM was -2.53%.

Consider `Cc1cccc(I)c1C(=O)NCc1ncc[nH]1`, for which the cytotoxicity at 10 µM was determined as 0.392%.

As to `CC(CCNC(=O)N1CCC1)N(C)C(=O)OC(C)(C)C` (configuration not stated), the cytotoxicity at 10 µM was -5.61%.

As for `O=C1C(Sc2nc(=O)ccn2C2CC2)CCN1c1ccccc1F` (configuration not stated), the cytotoxicity at 10 µM is 1.73%.

For `CN(Cc1cccc(C#N)c1)C(=O)C1CC(c2cccc(F)c2)=NO1` (configuration not stated), the cytotoxicity at 10 µM stood at 1.85%.

On to `CC(C)c1nc(C2CCCN2c2ncc(C(N)=O)cc2Cl)no1` (configuration not stated), for which the cytotoxicity at 10 µM worked out at 13.4%.

For `Cc1n[nH]c(C2CN(Cc3csc(C4CCCCC4)n3)CCO2)n1` (configuration not stated), the cytotoxicity at 10 µM was found to be 23.8%.

As for `Cc1cc(NCCS(C)(=O)=O)nc2ccccc12`, the cytotoxicity at 10 µM stood at 0.748%.

Consider `Cc1ncc(COc2cccc3c2NC(=O)CO3)s1`, for which the cytotoxicity at 10 µM was -3.13%.

Regarding `COCCNC(=O)NCc1cccc(-n2ccnc2)c1`, the cytotoxicity at 10 µM is 16.1%.

In the case of `CC(C)(C#N)c1ccccc1CN(CCO)Cc1ccsc1`, the cytotoxicity at 10 µM amounted to 20%.

On to `Cc1ccc(OCC(C)NC(=O)CN(C)c2ccc(C#N)cn2)cc1` (configuration not stated), for which the cytotoxicity at 10 µM is -6.05%.

As for `N#CC1(NC(=O)c2ccc(-c3nc(C4CC4)n[nH]3)cc2)CC1`, the cytotoxicity at 10 µM is -10.7%.

On to `Cc1nc(-c2ccco2)ccc1C(=O)N1CCc2nnc(N)cc2C1`, for which the cytotoxicity at 10 µM was -7.09%.

With `O=C(c1ccc(-n2cnnc2)nc1)N1CCCC(O)(CO)CC1` (configuration not stated), the cytotoxicity at 10 µM was -0.274%.

Regarding `CCc1nnsc1C(=O)NCCC1CCCN(C(C)C)C1` (configuration not stated), the cytotoxicity at 10 µM was 4.95%.

For the molecule `CN1CC2(CCCN(CCOCc3ccccc3)C2)OC1=O` (configuration not stated), the cytotoxicity at 10 µM was -10.4%.

In the case of `CN(Cc1ccoc1)C(=O)CN1C(=O)OC(C)(C)C1=O`, the cytotoxicity at 10 µM is -128%.

For `CC(C)c1nccn1CCCNC(=O)c1ccc(-c2cn[nH]c2)nc1`, the cytotoxicity at 10 µM is -5.84%.

Consider `O=S(=O)(Cc1ccccc1CN1CC[C@H](CO)[C@H](O)C1)c1ccccc1`, for which the cytotoxicity at 10 µM was -18.2%.

On to `CCn1nc(CC(C)C)cc1C(=O)N1CCOCC(O)C1` (configuration not stated), for which the cytotoxicity at 10 µM was -14.3%.

`C[C@@H]1CN(C(=O)c2cc(Cn3ccc4ccccc43)[nH]n2)C[C@H](C)O1`: the cytotoxicity at 10 µM is -12.2%.

For `CSc1cccc(CN2CCn3nc(CNC(C)=O)cc3C2)c1`, the cytotoxicity at 10 µM is -1.03%.

Take `CCCc1cc(C(=O)NCCCn2nnc3ccccc32)no1`: the cytotoxicity at 10 µM is -12.5%.

In the case of `COC(=O)c1ccccc1C(=O)N(CCN(C)C)Cc1sccc1C`, the cytotoxicity at 10 µM was -129%.

For the molecule `CCn1ccnc1CN1CCC(=O)N(CC2CC2)C(C(C)C)C1` (configuration not stated), the cytotoxicity at 10 µM was -10.3%.

Turning to `O=C(NCCC1CN(C2CCCC2)CCO1)c1c[nH]c(=O)[nH]c1=O` (configuration not stated), the cytotoxicity at 10 µM amounted to 0.0436%.

For the molecule `Nc1nc2c(c(=O)[nH]1)CCN(C(=O)c1ccccc1N1CCCC1)C2`, the cytotoxicity at 10 µM amounted to 1.79%.

In the case of `CC(=O)c1ccc(C(=O)N2CCC(c3cc(O)nc(C)n3)CC2)s1`, the cytotoxicity at 10 µM stood at 1.3%.

Take `Cc1ccccc1N1CCN(C(=O)CCc2nncn2C)C(C)C1` (configuration not stated): the cytotoxicity at 10 µM turned out to be 3.34%.

Turning to `c1cncc(-n2cnnc2CC2CCNCC2)c1`, the cytotoxicity at 10 µM is -20.1%.

With `CCCc1cncnc1N1CCC(NCCc2nc(O)cc(O)n2)CC1`, the cytotoxicity at 10 µM turned out to be 5.99%.

As to `Cc1ccc(C(C)N(C)Cc2nc3c(cnn3C)c(=O)[nH]2)c(C)c1` (configuration not stated), the cytotoxicity at 10 µM is -12.4%.

Consider `Cc1nc(C)c(C(=O)NCCNC(=O)Cc2ccccc2)s1`, for which the cytotoxicity at 10 µM was -7.89%.

Regarding `c1nc(N2CCOCC2)sc1-c1cncn1CCCN1CCCCC1`, the cytotoxicity at 10 µM was determined as 0.682%.

Turning to `N#Cc1cccc(N2CCCC3(C2)CN(c2ncc(F)cn2)CCO3)n1` (configuration not stated), the cytotoxicity at 10 µM was 22.3%.

For the molecule `CN(Cc1cccnc1)C[C@@H]1OC[C@H]2CN(Cc3ccco3)CC[C@H]21`, the cytotoxicity at 10 µM was -147%.

As to `Cc1nc(C)n(CC2CN(Cc3nccs3)Cc3nccn3C2)n1` (configuration not stated), the cytotoxicity at 10 µM was -140%.

As for `O=C(NC[C@H]1OC[C@@H]2CN(Cc3ccco3)CC[C@@H]21)c1cccnc1`, the cytotoxicity at 10 µM was -141%.

As to `C1CN(CC2CCOCC2)Cc2c(COCC3CC3)nnn2C1`, the cytotoxicity at 10 µM was -130%.

In the case of `Cc1nc[nH]c1CN1C[C@H]2CC[C@@H](C1)N(C(=O)CCc1cccnc1)C2`, the cytotoxicity at 10 µM was -14.2%.
